Measured values collected from several papers.
Each line is one published result; the experiments were not run side by side.
CHRM1: Muscarinic acetylcholine receptor M1 (CHRM1, Homo sapiens, UniProt P11229)

| Compound | target | assay | system | conditions | quantity | value |
| --- | --- | --- | --- | --- | --- | --- |
| c1cc(N2CCNCC2)c2cc[nH]c2c1 | CHRM1 | ligand displacement, radioligand |  | cell membranes | Ki | > 31.6 µM |
| CSCC[C@H](NC(=O)[C@@H](NC(=O)[C@@H](N)Cc1ccc(O)cc1)C(C)C)C(=O)NCC(=O)N[C@@H](Cc1c[nH]cn1)C(=O)O | Melanocortin receptor 3 (Mus musculus, UniProt P33033) | reporter gene, agonist |  |  | EC50 | > 100 µM |
| CCCCN1CCC(COC(=O)c2cc(Cl)c(N)c3c2OCCO3)CC1 | 5-hydroxytryptamine receptor 4 (HTR4, Homo sapiens, UniProt Q13639) | ligand displacement, radioligand |  |  | Ki | 0.0001 µM |
| N[C@@H](C[C@]1(C(=O)O)C[C@H]2OC[C@@H](O)[C@@H](O)[C@H]2O1)C(=O)O | Glutamate receptor ionotropic, kainate 3 (Rattus norvegicus, UniProt P42264, F446Y) | ligand displacement, radioligand |  |  | Ki | 0.547 µM |
| NCCCCCCNC(=O)c1ccc(NC(=O)c2ccc(CN(C(=O)c3ccc4c(c3)OCC(=O)N4)C3CC3)cc2)cc1 | Histone-lysine N-methyltransferase NSD2 (NSD2, Homo sapiens, UniProt O96028) | protein level, degrader |  |  | DC50 | 0.35 µM |
| CC(C)=CCC/C(C)=C/CC/C(C)=C/CSc1ccccc1C(=O)O | 4,4'-diapophytoene synthase (Staphylococcus aureus, UniProt A9JQL9) | enzyme activity, inhibitor |  |  | Ki | 0.11 µM |
| CC(=O)[C@@]1(O)CC[C@H]2[C@@H]3C=C(Cl)C4=CC(=O)[C@@H]5C[C@@H]5[C@]4(C)[C@H]3CC[C@@]21C | Progesterone receptor (PGR, Homo sapiens, UniProt P06401) | enzyme activity |  |  | IC50 | 0.003 µM |
| CC(C)C[C@H](NC(=O)[C@H](Cc1ccccc1)NC(=O)c1cnccn1)B(O)O | Chymase (CMA1, Homo sapiens, UniProt P23946) | enzyme activity, inhibitor |  |  | IC50 | 4.7 µM |
| CCc1nnc(NS(=O)(=O)c2ccc(NC(=S)NC(=O)/C=C/c3ccc(F)cc3)cc2)s1 | Prostaglandin E2 receptor EP2 subtype (PTGER2, Homo sapiens, UniProt P43116) | cAMP, antagonist, TR-FRET |  |  | Kb | 0.0088 µM |
| COc1cc([C@@H]2c3cc4c(cc3[C@@H](O[C@@H]3O[C@@H]5CO[C@@H](C)O[C@H]5[C@H](O)[C@H]3O)[C@H]3COC(=O)[C@H]23)OCO4)cc(OC)c1O | Organic cation/carnitine transporter 2 (SLC22A5, Homo sapiens, UniProt O76082) | transporter uptake, inhibitor, radiometric |  |  | IC50 | 55 µM |
| COc1cc(C(=O)N2CC[C@@H](O)[C@@H](N)C2)cc2nc(-c3cc4ccccc4n3CC3CC3)n(C)c12 | CHRM1 | calcium signal, antagonist, fluorescence |  |  | IC50 | 12.6 µM |
| CC[C@H](C)[C@H](NC(=O)[C@H](CCCNC(=N)N)NC(=O)[C@H](CCCCN)NC(=O)[C@@H]1CCCN1C(=O)[C@@H](N)Cc1c[nH]c2ccccc12)C(=O)N[C@@H](C)C(=O)O | N-terminal Xaa-Pro-Lys N-methyltransferase 1 (Homo sapiens, UniProt Q9BV86) | binding, ITC |  | pH 7.5 | Kd | 47 µM |
| C[N+]1(C)CCC(OC(=O)C(c2ccccc2)c2ccccc2)CC1 | CHRM1 | ligand displacement, radioligand |  |  | IC50 | 0.00467 µM |
| CC(C)[C@H](N)C(=O)N1CCC[C@H]1B(O)O | Lysosomal Pro-X carboxypeptidase (PRCP, Homo sapiens, UniProt P42785) | enzyme activity, inhibitor |  |  | IC50 | 50.3 µM |
| COC(=O)C1=CCCN(C)C1 | Acetyl-CoA acetyltransferase, mitochondrial (Homo sapiens, UniProt P24752) | enzyme activity, inhibitor |  |  | IC50 | ~11.1 µM |
| Cc1cc(C)nc(Nc2ncc(C(=O)NCCc3c(C)[nH]c4ccccc34)cn2)c1 | Cytochrome P450 1A2 (CYP1A2, Homo sapiens, UniProt P05177) | enzyme activity, inhibitor | human, liver microsomes |  | IC50 | 16 µM |
| CC(=O)N[C@H](C(=O)N[C@@H](CC(=O)O)C(=O)N[C@@H](CC(=O)O)C(=O)N[C@@H](Cc1ccccc1)C(=O)N[C@@H](CC(=O)O)C(=O)N[C@@H](CCCNC(=N)N)C(=O)N[C@H](C(=O)N[C@@H](Cc1c[nH]c2ccccc12)C(=O)N[C@@H](CCC(N)=O)C(=O)NCC(=O)N[C@@H](CC(C)C)C(=O)N[C@H](C(=O)NCC(=O)N[C@@H](CC(C)C)C(N)=O)C(C)C)C(C)C)C(C)C | E3 ubiquitin-protein ligase Mdm2 (MDM2, Homo sapiens, UniProt Q00987) | ligand displacement, FP |  |  | Kd | 41 µM |
